Measured values published in ChEMBL document CHEMBL1148193, “Cytotoxic pyrroloiminoquinones from four new species of South African latrunculid sponges” (J Nat Prod, 2004).

Tests used:
HCT-116 = assay: Cytotoxicity against human HCT116 cells after 72 hrs by MTS assay; format: functional, cell-based; details: HCT-116, 72 h
In short: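 HCT-116 colon tumor cells plated and incubated overnight at 37 °C, then given serially diluted samples in DMSO for a further 72 h. Etoposide as positive control and DMSO as negative control. MTS/PMS added for 3 h, absorbance read at 490 nm, IC50 derived from serial dilution data.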

Salmonidae = assay: Displacement of ethidium bromide form salmon testes sperm DNA by fluorescence plate reader
In short: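 Salmon testes sperm DNA (25 μg mL⁻¹) with ethidium bromide (0.5 μg mL⁻¹) in TE, compound final concentrations 100 to 0.01 μM in tenfold steps. n = 4 per dose, n = 8 for controls. Fluorescence measured, background EtBr subtracted and divided by the DNA+EtBr control. KS is the concentration giving 50% fluorescence decrease.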

[1] = biological target: T1, DNA topoisomerase 1 (Homo sapiens) (UniProt P11387); assay: Inhibition of topoisomerase 1-mediated relaxation of supercoiled DNA assessed as DNA cleavage at 500 uM relative to control; parameters: scale not given: the % may be the effect or the level left
T1 sequence (whole entry): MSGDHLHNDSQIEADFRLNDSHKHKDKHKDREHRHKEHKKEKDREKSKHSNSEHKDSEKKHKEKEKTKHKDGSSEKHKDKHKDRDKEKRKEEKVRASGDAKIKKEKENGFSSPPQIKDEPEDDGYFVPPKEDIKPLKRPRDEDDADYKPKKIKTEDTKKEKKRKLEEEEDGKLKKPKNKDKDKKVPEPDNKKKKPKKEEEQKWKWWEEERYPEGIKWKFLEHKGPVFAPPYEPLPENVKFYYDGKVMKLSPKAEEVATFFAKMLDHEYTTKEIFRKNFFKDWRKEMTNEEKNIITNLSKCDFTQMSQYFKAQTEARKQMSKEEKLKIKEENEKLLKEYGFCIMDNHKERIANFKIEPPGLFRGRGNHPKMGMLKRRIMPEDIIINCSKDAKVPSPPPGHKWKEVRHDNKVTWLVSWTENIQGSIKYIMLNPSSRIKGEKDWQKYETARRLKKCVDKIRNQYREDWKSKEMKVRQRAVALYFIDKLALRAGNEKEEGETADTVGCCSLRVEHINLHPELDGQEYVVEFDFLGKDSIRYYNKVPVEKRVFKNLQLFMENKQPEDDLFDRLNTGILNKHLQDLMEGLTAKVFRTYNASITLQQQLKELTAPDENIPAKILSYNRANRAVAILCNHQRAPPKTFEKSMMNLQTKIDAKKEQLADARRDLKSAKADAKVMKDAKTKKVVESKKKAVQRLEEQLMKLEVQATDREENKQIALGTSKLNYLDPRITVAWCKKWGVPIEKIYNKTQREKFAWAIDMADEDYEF
In short: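 Radiolabeled supercoiled rf M13 mp19 DNA with purified topoisomerase I (80-120 ng) in Tris-HCl 50 mM pH 7.5, KCl 85 mM, MgCl2 10 mM, EDTA 0.5 mM, BSA 30 μg/mL, DTT 2 mM. Compound in DMSO, 30 °C for 30 min, then proteinase K/SDS at 37 °C for 60 min. 0.8% agarose gel, bands excised and scintillation counted. % cleaved from nicked plus linear bands over total, minus endogenous cleavage. 9-aminocamptothecin as reference.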

[2] = biological target: T1, DNA topoisomerase 1 (Homo sapiens); assay: Inhibition of topoisomerase 1-mediated relaxation of supercoiled DNA assessed as DNA cleavage at 9 uM relative to control; parameters: scale not given: the % may be the effect or the level left
In short: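 Radiolabelled supercoiled rf M13 mp19 DNA (500 ng) and purified topoisomerase I (80-120 ng) in Tris-HCl 50 mM pH 7.5, KCl 85 mM, MgCl2 10 mM, EDTA 0.5 mM, BSA 30 µg/mL, DTT 2 mM. Compound added in DMSO; 30 °C, 30 min. Proteinase K/SDS stop (37 °C, 60 min). Bands resolved on 0.8% agarose, excised and scintillation-counted. Nicked+linear counts taken as % of total, minus endogenous cleavage.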

Row | SMILES | IC50 (HCT-116) [nM] | other results
1 | Cn1cc2c3c1C(=O)c1[nH]cc(-c4ccc(O)cc4)c1C3=[N+]([O-])CC2 | 16500 | Ks (Salmonidae): 30 µM; Activity [1]: 26%
2 | O=C1C(Br)=CC2(C=C1Br)CCNC1=C2C2=NCCc3c(Br)[nH]c(c32)C1=O | 77 | –
3 | O=C1C2=C(C3=NCCc4c(Br)[nH]c1c43)C1(C=CN2)C=C(Br)C(O)C(Br)=C1 (stereo not given) | 222 | –
4 | O=C1C2=C(C3=NCCc4c(Br)[nH]c1c43)C1(C=C(Br)C(O)C(Br)=C1)CCN2 (stereo not given) | 645 | –
5 | COC1[C@H]2C(=O)C=C3S[C@H]4C[C@]31C1=C(N4)C(=O)c3[nH]cc4c3C1=[N+]2CC4 (stereo not given in full) | 232 | –
6 | O=C1C2=C(C3=NCCc4c[nH]c1c43)C1(C=CN2)C=C(Br)C(O)C(Br)=C1 (stereo not given) | 197 | –
7 | O=C1c2[nH]cc3c2C(=[N+](O)CC3)c2c(-c3ccc(O)cc3)c[nH]c21 | 128000 | Ks (Salmonidae): 20 µM; Activity [1]: 45%
8 | O=C1C2=C3C4=[N+](CCc5c(Br)[nH]c1c54)C1C(O)C(Br)=CC3(CCN2)C1O (stereo not given) | 12500 | –
9 | NC1[C@H]2C(=O)C=C3S[C@H]4C[C@]31C1=C(N4)C(=O)c3[nH]cc4c3C1=[N+]2CC4 (stereo not given in full) | 119 | –
10 | CC[C@@]1(O)C(=O)OCc2c1cc1n(c2=O)Cc2cc3c(N)cccc3nc2-1 | – | Activity [2]: 87%
11 | O=C1c2[nH]cc3c2C(=NCC3)c2c(-c3c[nH]c4ccccc34)c[nH]c21 | – | Ks (Salmonidae): 20 µM
12 | CN1CCc2c[nH]c3c2C1=CC(=O)C3=O [DAMIRONE B] | 3100 | –
13 | O=C1C2=C(C3=NCCc4c[nH]c1c43)C1(C=C(Br)C(O)C(Br)=C1)CCN2 (stereo not given) [DIHYDRODISCORHABDIN C] | 323 | –
14 | O=C1C2=C3C4=[N+](CCc5c[nH]c1c54)[C@H]1C[C@@]34C[C@@H](N2)SC4=CC1=O [DISCORHABDIN D] | 595 | –
15 | O=C1C=CC23CC(NC4=C2C2=NCCc5c[nH]c(c52)C4=O)SC3=C1 (stereo not given) [DISCORHABDIN G] | 327 | –
16 | O=C(O)CNC1C2C(=O)C=C3SC4CC31C1=C(N4)C(=O)c3[nH]cc4c3C1=[N+]2CC4 (stereo not given) [DISCORHABDIN N] | 2250 | –
17 | O=C1C2=C3C4=[N+](CCc5c[nH]c1c54)C1CC3(C=C(Br)C1O)CCN2 (stereo not given) [DISCORHABDIN V] | 1270 | –
18 | O=C1C[C@H]2S[C@H]3C[C@]2(C=C1Br)C1=C(N3)C(=O)c2[nH]cc3c2C1=NCC3 [DISCORHABDINE A] | 7 | –
19 | C[N+]1=C2C=C(N)C(=O)c3[nH]cc(c32)CC1 [MAKALUVAMINE C] | 1090 | –
20 | CN1CCc2c[nH]c(C(=O)O)c2C1=O [MAKALUVIC ACID A] | 28400 | –
21 | O=C1c2[nH]cc3c2C(=NCC3)c2c(-c3ccc(O)cc3)c[nH]c21 [TSITSIKAMMAMINE A] | 1410 | Ks (Salmonidae): 15 µM; Activity [1]: 59%
22 | Cn1cc2c3c1C(=O)c1[nH]cc(-c4ccc(O)cc4)c1C3=NCC2 [TSITSIKAMMAMINE B] | 2380 | Ks (Salmonidae): 45 µM; Activity [1]: 27%
